Hits are enriched below; roughly 2.2% of the tested compounds scored in any of these assays.
dFosB act – activators of mouse delta FosB homodimer. AID 493131. 0.99% of 340,000 active. purified delta FosB, TAMRA-CDK5 oligo fluorescence polarization; percent of positive-control signal above neutral wells. P13346. activation, % at 25 µM;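 active = mean activation above about 17%, with every replicate also reaching it, limit read from the data, passing the limit was not always enough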
Rtt109 HAT inh – C. albicans Rtt109 histone acetyltransferase inhibition. Q5AAJ8. 0.16% of 330,000 active. inhibition, % at 34.9 µM. purified Rtt109/Vps75, ThioGlo CoA-SH fluorescence, 4 h;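 active = inhibition of at least 50% in every replicate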
Target sequence (Q5AAJ8 whole entry, looked up): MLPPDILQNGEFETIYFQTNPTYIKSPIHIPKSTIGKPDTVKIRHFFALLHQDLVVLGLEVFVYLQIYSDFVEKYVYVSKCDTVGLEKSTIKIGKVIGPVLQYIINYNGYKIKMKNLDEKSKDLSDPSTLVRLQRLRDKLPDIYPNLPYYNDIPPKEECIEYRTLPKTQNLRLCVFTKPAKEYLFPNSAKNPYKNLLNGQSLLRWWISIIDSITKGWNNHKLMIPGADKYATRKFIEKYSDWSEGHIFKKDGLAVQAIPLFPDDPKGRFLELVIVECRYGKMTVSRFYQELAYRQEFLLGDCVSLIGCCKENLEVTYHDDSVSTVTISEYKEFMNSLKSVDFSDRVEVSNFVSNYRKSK
CAL PDZ FP-1 – human CAL PDZ-peptide interaction inhibition. Q9HD26. purified CAL PDZ, TMR-peptide fluorescence polarization, 1 h. inhibition, % at 20 µM. 0.02% of 330,000 active. AID 504414;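 active = highest replicate inhibition of at least 40%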;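 note: plate controls were DMSO neutral control wells for no effect and unlabeled competitor peptide control wells for full effect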
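Material – purified CerCALP PDZ construct · Detection – FP readout, S and P plane fluorescence · Measure – percent inhibition from loss of millipolarization · Controls – unlabelled peptide for full inhibition, DMSO wells as neutral · Probe or stimulus – TMR-labelled reporter peptide T*-PRC34 bound in PDZ groove · Times – 1 h at RT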
CDK5 p35 inh – inhibitors of human CDK5/p35 kinase; Q00535+Q15078; Recombinant CDK5/p35, ADP-Glo luminescence, 60 min; inhibition, % at 10 µM; 0.01% of 330,000 active; AID 488839;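 active = highest replicate inhibition of at least 50% and at least 75% of replicates reaching 50%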;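 note: plate controls were DMSO neutral control for no effect and GW8510 at 10 µM for full effect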
CAL PDZ FP-2 – blocks peptide binding to the human CAL PDZ domain | purified CAL PDZ, TMR-peptide fluorescence polarization, 1 h | inhibition, % at 24.9 µM | 0.92% of 300,000 active | Q9HD26 | AID 602252;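 active = mean inhibition of at least 30% with at least half of replicates also reaching 30%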;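 note: 0% = DMSO neutral control and 100% = excess unlabeled competitor peptide PRC23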
DYRK1A inh – inhibitors of rat Dyrk1A kinase. Q63470. ADP-Glo luminescence, NFATc1 peptide. inhibition, % at 12.5 µM. 0.43% of 310,000 active. AID 504441; in the data active = inhibition above about 50%;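 note: plate controls were vehicle with enzyme for no effect and no enzyme for full effect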
The depositor's hits bear a star.

Screening COc1ccc(C(=O)NCc2nnc(SCC(=O)Nc3ccccc3OC)o2)cc1 returned dFosB act -3, Rtt109 HAT inh 5, CAL PDZ FP-1 -1, CDK5 p35 inh 1, CAL PDZ FP-2 56* and DYRK1A inh 2.
`Cc1c(Cl)cccc1NC(=O)CSC(C)c1nc2ccccc2c(=O)[nH]1` (stereo not given) gave dFosB act 41*, Rtt109 HAT inh -6, CAL PDZ FP-1 -1, CDK5 p35 inh 1 and DYRK1A inh -4.
`COC(=O)Cc1nnc(Nc2cccc(C)c2)c2ccccc12` gave dFosB act 8, Rtt109 HAT inh 6, CAL PDZ FP-1 -1, CDK5 p35 inh -1, CAL PDZ FP-2 30* and DYRK1A inh 0.
CN(C)c1ccc(/C=C/c2ccc3ccccc3n2)cc1 was read as dFosB act -7, Rtt109 HAT inh 0, CAL PDZ FP-1 -1, CDK5 p35 inh 10, CAL PDZ FP-2 100* and DYRK1A inh 14.
`CN(C)CCCN(C(=O)COc1ccc(Cl)cc1)c1nc2cc3c(cc2s1)OCO3` gave dFosB act 39*, Rtt109 HAT inh 6, CAL PDZ FP-1 -1, CDK5 p35 inh -1, CAL PDZ FP-2 -2 and DYRK1A inh 3.
COc1cccc(/C=N/NC(=O)c2c(C)nc3ccc(Cl)cn23)c1O was read as dFosB act -1, Rtt109 HAT inh -21, CAL PDZ FP-1 0, CDK5 p35 inh -1, CAL PDZ FP-2 62* and DYRK1A inh 0.
For O=C(Cn1c(=O)n(-c2ccccc2)c(=O)c2sccc21)NCc1ccccc1 the results were dFosB act -3, Rtt109 HAT inh -1, CAL PDZ FP-1 1, CDK5 p35 inh 0, CAL PDZ FP-2 -5 and DYRK1A inh -2.
Screening C=CCNc1nc(Cl)nc(Nc2ccc([N+](=O)[O-])cc2)n1 returned dFosB act 5, Rtt109 HAT inh 0, CAL PDZ FP-1 -1, CDK5 p35 inh -1, CAL PDZ FP-2 0 and DYRK1A inh 0.
Screening Oc1cccc(Nc2nc(NCC3CCCO3)c3ccccc3n2)c1 (stereo not given) returned dFosB act 59*, Rtt109 HAT inh inconclusive, CAL PDZ FP-1 -7, CDK5 p35 inh 7, CAL PDZ FP-2 -4 and DYRK1A inh 39.
For CCn1c(NC(=O)c2ccccc2F)c(-c2cccs2)c(=O)c2ccccc21 the results were dFosB act -1, Rtt109 HAT inh 1, CAL PDZ FP-1 -1, CDK5 p35 inh 0, CAL PDZ FP-2 -1 and DYRK1A inh -4.
For CCn1c(SCc2nc3ccccc3c(=O)[nH]2)nc2ccccc2c1=O the results were dFosB act 3, Rtt109 HAT inh -2, CAL PDZ FP-1 0, CDK5 p35 inh -1, CAL PDZ FP-2 -3 and DYRK1A inh 4.
Screening CCOC(=O)c1cc2c(N)c(C(=O)c3cc(C#N)c(SC)nc3C)sc2nc1C returned dFosB act -8, Rtt109 HAT inh 62*, CAL PDZ FP-1 -2, CDK5 p35 inh 1, CAL PDZ FP-2 3 and DYRK1A inh 0.
O=C(Nc1ccccn1)Nc1ccccc1[N+](=O)[O-] was read as dFosB act -4, Rtt109 HAT inh 2, CDK5 p35 inh 2, CAL PDZ FP-2 active and DYRK1A inh 2.
Screening Cc1nnc(SC(C(=O)Nc2ccc(Cl)c([N+](=O)[O-])c2)c2ccccc2)[nH]c1=O (stereo not given) returned dFosB act -16, Rtt109 HAT inh 4, CAL PDZ FP-1 20, CDK5 p35 inh -2, CAL PDZ FP-2 62* and DYRK1A inh 0.
`CCC(C)C(NC(=O)C1CCC(C)CC1)C(=O)NCCc1ccc(S(N)(=O)=O)cc1` (stereo not given) gave dFosB act 8, Rtt109 HAT inh 3, CAL PDZ FP-1 -1, CDK5 p35 inh 1, CAL PDZ FP-2 -4 and DYRK1A inh 0.
CC(=O)Nc1ccc(S(=O)(=O)N2CCC3(CC2)OCCO3)cc1 was read as dFosB act -11, Rtt109 HAT inh 2, CAL PDZ FP-1 -1, CDK5 p35 inh -8 and DYRK1A inh -10.
COc1cc(CNC[C@H]2O[C@@H](n3cnc(C(N)=O)n3)[C@H](O)[C@@H]2O)ccc1OCc1cccc(Cl)c1 was read as dFosB act 0, Rtt109 HAT inh -2, CAL PDZ FP-1 -2, CDK5 p35 inh -6, CAL PDZ FP-2 0 and DYRK1A inh 1.
O=C(NCCN1CCN(C(=O)c2ccc(F)cc2)CC1)c1ccc(F)cc1 was read as dFosB act -15, Rtt109 HAT inh 18, CAL PDZ FP-1 -2, CDK5 p35 inh 1, CAL PDZ FP-2 -2 and DYRK1A inh 6.
CCOC(=O)c1nn(-c2ccc3c(c2)OCCO3)cc1O was read as dFosB act 5, Rtt109 HAT inh -3, CAL PDZ FP-1 0, CDK5 p35 inh 0 and CAL PDZ FP-2 0.
For CCN(CC)S(=O)(=O)c1ccc(N2CCOCC2)c(NC(=O)c2cc([N+](=O)[O-])ccc2Cl)c1 the results were dFosB act 2, Rtt109 HAT inh -1, CAL PDZ FP-1 -1, CDK5 p35 inh 0, CAL PDZ FP-2 40* and DYRK1A inh 2.
`CC1CCCC(C)N1C(=O)COC(=O)C(Cc1ccccc1)NC(=O)c1cccs1` (stereo not given) gave dFosB act 2, Rtt109 HAT inh -1, CAL PDZ FP-1 0, CDK5 p35 inh 0 and CAL PDZ FP-2 3.
Screening Cc1ccc(NC(=O)CN(C)C(=S)NC2CC2)cc1 returned dFosB act 1, Rtt109 HAT inh -5, CAL PDZ FP-1 33, CDK5 p35 inh 0 and CAL PDZ FP-2 -16.
O=C(CCN1CCOCC1)Nc1cc(C(=O)Nc2ccccc2F)ccc1N1CC2CC(C1)c1cccc(=O)n1C2 (stereo not given) was read as dFosB act -11, Rtt109 HAT inh 9, CAL PDZ FP-1 -1, CDK5 p35 inh -1, CAL PDZ FP-2 69* and DYRK1A inh -2.
`COC(=O)c1ccccc1NC(=O)CCCn1nc(C)c2c(C)n(-c3ccccc3)nc2c1=O` gave dFosB act -2, Rtt109 HAT inh -8, CAL PDZ FP-1 0, CDK5 p35 inh -1 and DYRK1A inh 2.
`Cc1cc(N2CCN(C)CC2)nc2ccc(NC(=S)NCCN3CCc4ccccc4C3)cc12` gave dFosB act 35*, Rtt109 HAT inh inconclusive, CAL PDZ FP-1 2, CDK5 p35 inh -2, CAL PDZ FP-2 -5 and DYRK1A inh 6.

Source: PubChem BioAssay (Broad Institute)
